ChEMBL document CHEMBL1124068, “5-Methyl-2-pyrrolidone analogues of oxotremorine as selective muscarinic agonists” (J Med Chem, 1988)
pEC50, pKd: −log10 of the molar value. Active and inactive are the calls of the source.

Key:
[1] = Acute toxicity administered intraperitoneally to mice; type: organism-based; conditions: mouse, in vivo, ip
Mus musculus [2] = assay: Tremorolytic activity administered intraperitoneally to mice; type: functional; conditions: ip
Method in brief: (§1)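 Antagonists given ip to groups of six or more male Swiss-Webster mice (24-32 g), six untreated controls; 20 min later iv oxotremorine ED50 for grade 2 intermittent spontaneous tremor found by up-and-down method. Dose doubling oxotremorine ED50 derived by linear regression; values are means ± standard errors.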

Mus musculus [3] = assay: Muscarinic activity administered intraperitoneally to mice, expressed as salivation; type: functional; conditions: ip
Method in brief: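 Male Swiss-Webster mice (24-32 g) dosed ip at 20.5 ± 1.0 °C; salivation judged by pressing mouth onto absorbent tissue; threshold dose estimated by up-and-down method.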

Cavia porcellus [4] = species: Cavia porcellus; assay: Concentration that elicits 50% of its own maximum contractile response in guinea pig ileum; type: functional
Method in brief: (§2)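 Isolated guinea pig ileum in Tyrode solution (pH 7.4) with 0.3 mM hexamethonium, 37 °C; isotonic contractions at 1 g tension. Cumulative agonist concentration-response curves, concentration raised stepwise by factor 2.15; maxima expressed relative to carbachol.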

Cavia porcellus [5] = species: Cavia porcellus; assay: Efficacy relative to that of carbachol (guinea pig urinary bladder); type: functional
Cavia porcellus [6] = species: Cavia porcellus; assay: Efficacy relative to that of carbachol; type: functional
Cavia porcellus [7] = species: Cavia porcellus; assay: Equilibrium dissociation constant receptor complex, measured in guinea pig urinary bladder; type: functional
Cavia porcellus [8] = species: Cavia porcellus; assay: Maximum contractile response relative to that elicited by carbachol was measured in guinea pig urinary bladder; type: functional
Method in brief: (§3)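 Guinea pig bladder strips in Krebs-Henseleit solution (pH 7.4) with 0.3 mM hexamethonium, 37 °C; isotonic recording at 1 g tension; cumulative agonist additions increased by factor 3.16; responses referenced to carbachol.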

Cavia porcellus [9] = species: Cavia porcellus; assay: Concentration that elicits 50% of its own maximum contractile response in guinea pig urinary bladder; type: functional; method in brief: as §3
Mus musculus [10] = assay: Central muscarinic activity administered intraperitoneally to mice, expressed as hypothermia; type: functional; conditions: ip
Method in brief: (§4)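 Rectal temperature (probe ~25 mm) in male Swiss-Webster mice (24-32 g) after ip dosing at 20.5 ± 1.0 °C; six mice per dose, five to six doses, readings every 20 min for 3 h. Maximal fall from pretreatment used; ED50 from logistic fit.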

Cavia porcellus [11] = species: Cavia porcellus; assay: Maximum contractile response relative to that elicited by carbachol was measured in guinea pig ileum; type: functional; method in brief: as §2
Mus musculus [12] = assay: Central muscarinic activity administered intraperitoneally to mice, expressed as analgesia; type: functional; conditions: ip
Method in brief: (§5)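 Male Swiss-Webster mice (24-32 g), ip, 20.5 ± 1.0 °C; tail-flick test, 15 s cut-off, groups of ten at three to four dose levels. Reaction time above control mean plus 3 SD counted as increased; ED50 by probit analysis.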

Cavia porcellus [13] = species: Cavia porcellus; assay: Equilibrium dissociation constant receptor complex, measured in guinea pig ileum; type: functional
Mus musculus [14] = assay: Central muscarinic activity administered intraperitoneally to mice, expressed as hypothermia; d = no effect was observed; type: functional, organism-based; method in brief: as §4
Mus musculus [15] = assay: Central muscarinic activity administered intraperitoneally to mice, expressed as analgesia; d = no effect was observed; type: functional, organism-based; method in brief: as §5
Mus musculus [16] = assay: Tremorolytic activity administered intraperitoneally to mice; c = no significant blockade was observed; type: functional, organism-based; method in brief: as §1

SMILES	LD50 [1] [µmol/kg]	ED50 (Mus musculus [2]) [µmol/kg]	ED50 (Mus musculus [3]) [µmol/kg]	pEC50 (Cavia porcellus [4])	Relative efficacy (Cavia porcellus [5])	Relative efficacy (Cavia porcellus [6])	pKd (Cavia porcellus [7])	Emax (Cavia porcellus [8])	pEC50 (Cavia porcellus [9])	ED50 (Mus musculus [10]) [µmol/kg]	Emax (Cavia porcellus [11])	ED50 (Mus musculus [12]) [µmol/kg]	pKd (Cavia porcellus [13])	ED50 (Mus musculus [14])	ED50 (Mus musculus [15])	ED50 (Mus musculus [16])
CC1CCC(=O)N1CC#CCN1CCCC1 (centres undefined)	107	0.36														
CC1CCC(=O)N1CC#CCN1CCC1 (centres undefined)	192	4.6	1.3	6.64	0.022	0.02	6.24	21.4	5.34	4.9	90	0.71	6.28			
CCN(CC)CC#CCN1C(=O)CCC1C (centres undefined)	720	5.1					5.68	0			0		5.96			
CC1CCC(=O)N1CC#CC[N+](C)(C)C.[I-] (centres undefined)	33.6		12	6.74	0.062	0.057	5.55	71.4	5.70		100		5.77	inactive	inactive	inactive
C[N+](C)(C)CCOC(N)=O.[Cl-] [CARBACHOL]				6.96	1	1	4.77	100	6.05		100		4.85			
CCN(C)CC#CCN1C(=O)CCC1C (centres undefined)	636	6.7					5.60	0			0		5.74			
CC1CCC(=O)N1CC#CCN(C)C (centres undefined)	402	22.8	4	6.04	0.064	0.04	4.93	58.1	4.82	13.1	102	1.5	5.37			
CN1[C@@H]2CC[C@H]1C[C@@H](OC(=O)C(CO)c1ccccc1)C2 (some centres undefined) [ATROPINE]		0.57														
CC(=O)N(C)C(C)C#CCN1CCCC1 (centres undefined)	665	0.63	0.65	6.72		0.012	6.85	<5		0.75	82.6	0.37	6.62			
CC[N+](C)(C)CC#CCN1C(=O)CCC1C.[I-] (centres undefined)	176			5.49		0.0036	5.46	0			28.7		5.31			No significant blockade
O=C1CCCN1CC#CCN1CCCC1 [OXOTREMORINE]			0.29							0.22		0.05				
